“And” between values parts separate entries of the source, which are not always exact repeats. Equal entries are not always repeated. “Also recorded” adds a separate entry of the source.
Experiments:
[1] = tested on: monosialodihexosylganglioside; assay: Monosialodihexosylganglioside in CSF; type: in vivo, human; details: Weeks 4, 26 and 52; measurable at baseline in eight of 11 patients
Method in brief: (§1)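 Exploratory CSF biomarkers quantified in CSF taken by lumbar puncture at baseline and Weeks 1, 4, 26 and 52. Adults with GD3 received oral test compound 15 mg once daily plus maintenance IV enzyme replacement for 52 weeks.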

glucosylceramide = assay: Glucosylceramide concentration in plasma and CSF, LEAP trial; type: in vivo, human
Method in brief: (§2)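 CSF collected by lumbar puncture at baseline and Weeks 1, 4, 26, 52; plasma at baseline and Weeks 1, 4, 12, 26, 39, 52. Dosing was oral test compound 15 mg once daily with maintenance IV enzyme replacement. LLOQ: glucosylceramide 0.1 μg/ml plasma, 2.0 ng/ml CSF; glucosylsphingosine 5.0 ng/ml plasma, 5 pg/ml CSF. Change from baseline summarised as median percentage with interquartile range and 95% CI.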

adults with GD3 [2] = assay: Vineland Adaptive Behavior Scale II; type: in vivo, human; details: over 1 year of venglustat treatment
adults with GD3 [3] = assay: Trail Making Test; type: in vivo, human
Method in brief: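 Neurocognition measured with the Trail Making Test: Part A (timed visual search and psychomotor speed) and Part B (set-shifting, executive component). Trail B minus Trail A time was derived to remove graphomotor and visual-scanning variance. Baseline versus Week 52 under oral test compound 15 mg once daily plus maintenance IV enzyme replacement.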

adults with GD3 [4] = assay: Systemic manifestations of GD; type: in vivo, human
Method in brief: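 Haemoglobin, platelet count, and liver and spleen volumes assessed per standard clinical practice over 1 year of daily oral test compound 15 mg plus maintenance IV enzyme replacement. Bone mineral density measured by DXA; bone marrow burden scored from lumbar spine and femur MRI. Lung function followed ATS standards: spirometry (FVC, FEV₁), total lung capacity and carbon monoxide diffusing capacity.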

[5] = tested on: glucosylceramide synthase; details: cited from earlier work
CYP3A = details: no reference given; cited from earlier work
plasma glucosylceramide = details: cited from earlier work
[6] = Venglustat CSF pharmacokinetics, LEAP trial; type: in vivo, human; details: for CSF venglustat concentration, mean (SD): 10 patients (Patient 9 excluded); for CSF venglustat concentration, Patient 9: single patient with low exposure
Method in brief: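 CSF for drug levels collected pre-dose on Day 1 and 2–4 h post-dose at Weeks 4, 26 and 52 (reported as ~4 h), while on oral test compound 15 mg once daily. Concentrations summarised descriptively, with one patient excluded from summary statistics. Values below LLOQ entered as 0.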

adults with GD3 [7] = assay: Horizontal and vertical saccadic eye movements; type: in vivo, human; details: after 1 year; horizontal or vertical velocity and amplitude
Method in brief: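 Horizontal and vertical saccades recorded non-invasively and assessed by a central reader. Eye-position and target traces were filtered to give eye velocity. Saccades were detected by velocity criteria, and amplitude, duration and peak velocity were derived. Patients took oral test compound 15 mg once daily on top of maintenance IV enzyme replacement for 1 year.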

adults with GD3 [8] = assay: Brain volumetric MRI, tensor-based morphometry; type: in vivo, human
Method in brief: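 MRI of brain and brainstem (at least T1 and T2) at baseline, Week 26 and Week 52 on 1.5 or 3 T scanners, read centrally by a reviewer blinded to patient and time point. FreeSurfer parcellation. Tensor-based morphometry: symmetric log-demons registration of baseline/follow-up pairs with a cross-correlation metric. The Jacobian determinant integrated over each region gives the rate of volume change.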

ceramide = assay: Ceramide in CSF; type: in vivo, human; details: baseline and throughout the study
Method in brief: as §1

glucosylsphingosine = assay: Glucosylsphingosine concentration in plasma and CSF, LEAP trial; type: in vivo, human
Method in brief: as §2

adults with GD3 [9] = assay: Resting functional MRI connectivity; type: in vivo, human
Method in brief: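 Resting-state BOLD fMRI at baseline, Week 26 and Week 52, analysed centrally and blinded. Regions of interest came from FreeSurfer segmentation masks, using parcellation of the baseline high-resolution 3D-T1 image. Full and partial connectivity were computed between resting-state networks 1, 2, 3, 6, 7 and 8 using published template maps.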

[10] = Venglustat plasma pharmacokinetics, LEAP trial; type: in vivo, human; details: for plasma venglustat concentration, mean (SD): 10 patients (Patient 9 excluded); for plasma venglustat concentration, Patient 9: single patient with low exposure
Method in brief: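 Plasma sampled on Day 1 pre-dose and at 1, 2, 4, 8 and 24 h. Further samples taken 2–4 h post-dose at Weeks 4, 26 and 52, and pre-dose at Weeks 12 and 39. Oral test compound 15 mg once daily. […] Values below LLOQ entered as 0.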

[11] = baseline to Week 52, 11 patients
[12] = individual patients, baseline to Week 52
[13] = Week 4, ~4 h post-dose, 15 mg once daily
[14] = Week 26, ~4 h post-dose, 15 mg once daily
[15] = Week 52, ~4 h post-dose, 15 mg once daily
[16] = after 1 year, patient with low venglustat exposure

Compound: CC(C)(NC(=O)O[C@@H]1CN2CCC1CC2)c1csc(-c2ccc(F)cc2)n1 [Venglustat]
- monosialodihexosylganglioside in CSF on treatment [1]: undetectable in all CSF samples
- median glucosylceramide reduction in CSF (glucosylceramide; [11]): 81%
- median glucosylceramide reduction in plasma (glucosylceramide; [11]): 78%
- Glucosylceramide concentration, CSF, Change (glucosylceramide; [12]): −4.04 ng/ml and −4.95 ng/ml and −8.95 ng/ml and +1.64 ng/ml and −4.17 ng/ml and −4.7 ng/ml and −3.32 ng/ml and −3.53 ng/ml and −7.02 ng/ml and −13.3 ng/ml
- Glucosylceramide concentration, CSF, Percentage change (glucosylceramide; [12]): −80.2% and −83.2% and −80.6% and +37.1% and −80.7% and −82.5% and −47.4% and −77.9% and −76.9% and −87.5% and −93%
- Glucosylceramide concentration, Plasma, Change (glucosylceramide; [12]): −4.31 μg/ml and −5.49 μg/ml and −4.7 μg/ml and +1.14 μg/ml and −3.97 μg/ml and −2.24 μg/ml and −5.31 μg/ml and −4.19 μg/ml and −3.68 μg/ml and −6.69 μg/ml
- Glucosylceramide concentration, Plasma, Percentage change (glucosylceramide; [12]): −82.5% and −78.4% and −71.6% and +13.7% and −78.2% and −85.9% and −45.8% and −84% and −80.3% and −77% and −85.1%
- Vineland II domain scores over time (adults with GD3 [2]): deteriorated in all domains; also recorded: All domains decreased in normative score
- time to complete TMT Trail A at Week 52, mean (SD) (adults with GD3 [3]; baseline 54.4 (47.5) s): 53.5 (43.1) s
- time to complete Trail B minus Trail A at Week 52, mean (adults with GD3 [3]; baseline 99.3 s): 61.7 s
- time to complete TMT Trail B at Week 52, mean (SD) (adults with GD3 [3]; baseline 153.6 (149.4)): 115.3 (76.8) seconds
- patients with reduction in Trail B minus Trail A time (adults with GD3 [3]; baseline to Week 52): 7 of 11
- time to complete TMT Trail A, mean change (adults with GD3 [3]; baseline to Week 52, 95% CI: −21.0 to 19.4): -0.8 s
- time to complete Trail B minus Trail A, mean change (adults with GD3 [3]; baseline to Week 52, 95% CI: −88.1 to 13.0): -37.5 s
- time to complete TMT Trail B, mean change (adults with GD3 [3]; baseline to Week 52, 95% CI: −104.8 to 28.1): -38.4 s
- patients with reduction in TMT Trail B time (adults with GD3 [3]; baseline to Week 52, marked reduction): 8 of 11
- patients with reduction in TMT Trail A time (adults with GD3 [3]; baseline to Week 52, minor reduction): 5 of 11
- lumbar spine bone mineral density category (adults with GD3 [4]; after 1 year, seven patients with data): five patients remained in the same bone density category
- interstitial lung disease (adults with GD3 [4]; after 1 year, seven patients with detectable disease at baseline): four improved
- bone marrow burden scores (adults with GD3 [4]; during 1 year of treatment, 11 patients): remained in the same severity category in 10 patients
- haemoglobin concentrations, platelet counts, spleen and liver volumes (adults with GD3 [4]; throughout 1 year, reference range for healthy persons): remained in this range
- inhibition of glucosylceramide formation [5]: potent and specific inhibitor
- metabolism by CYP3A (CYP3A): principally metabolized by the CYP3A cytochrome complex
- mean plasma glucosylceramide reduction from baseline (plasma glucosylceramide; 15 mg once daily, Day 15, healthy volunteers): 74.6%
- safety and tolerability in healthy volunteers (plasma glucosylceramide; once-daily dosing of up to 15 mg): favourable safety and tolerability profile
- Emax (plasma glucosylceramide reduction) (plasma glucosylceramide; pharmacokinetic-pharmacodynamic modelling after repeated dosing): 80%
- CSF venglustat concentration, mean (SD) [6, 13]: 6.63 (2.42) ng/ml
- CSF venglustat concentration, Patient 9 ([6]; Week 4): 3.05 ng/mL
- CSF venglustat concentration, mean (SD) [6, 14]: 6.77 (1.96) ng/ml
- CSF venglustat concentration, Patient 9 ([6]; Week 26): 1.77 ng/mL
- CSF venglustat concentration, mean (SD) [6, 15]: 6.14 (3.44) ng/ml
- CSF venglustat concentration, Patient 9 ([6]; Week 52): undetectable
- steady state reached (CSF) ([6]; mean CSF concentrations, Patient 9 excluded, 15 mg once daily): ≤ 4 Week
- crossing of the blood–brain barrier ([6]; venglustat detectable in CSF 4 h post dose over 1 year (excluding Patient 9)): crossed the blood–brain barrier
- treatment effect on saccadic eye movements (adults with GD3 [7]): no clear evidence of a treatment effect
- ventricular volume increase, Patient 9 (adults with GD3 [8]; [16]): 9.6%
- whole brain volume reduction, Patient 9 (adults with GD3 [8]; [16]): 1.57%
- change in whole brain volume, Patient 9 (adults with GD3 [8]; after 1 year, patient with low-to-undetectable venglustat exposure, baseline 882 951 mm^3): −13894.8 mm^3
- MRI whole brain volume, Percentage change (adults with GD3 [8]; [12]): −0.52% and 0.38% and 0.11% and −1.57% and −0.22% and −0.23% and 0.025% and 0.48% and 0.21%
- regional brain volume change (mean atrophy ± SD), left cuneus (adults with GD3 [8]; vMRI Group A, Week 52): 37.2 ± 46.2
- regional brain volume change (mean atrophy ± SD), left entorhinal (adults with GD3 [8]; vMRI Group A, Week 52): 34.5 ± 32.1
- regional brain volume change (mean atrophy ± SD), left lingual (adults with GD3 [8]; vMRI Group A, Week 52): 50.1 ± 80.0
- regional brain volume change (mean atrophy ± SD), left pericalcarine (adults with GD3 [8]; vMRI Group A, Week 52): 18.5 ± 22.0
- regional brain volume change (mean atrophy ± SD), left putamen (adults with GD3 [8]; vMRI Group A, Week 52): 94.7 ± 78.7
- regional brain volume change (mean atrophy ± SD), right accumbens area (adults with GD3 [8]; vMRI Group A, Week 52): 12.9 ± 9.6
- regional brain volume change (mean atrophy ± SD), right amygdala (adults with GD3 [8]; vMRI Group A, Week 52): 60.8 ± 74.9
- regional brain volume change (mean atrophy ± SD), right postcentral (adults with GD3 [8]; vMRI Group A, Week 52): 91.7 ± 100.0
- regional brain volume change (mean atrophy ± SD), right putamen (adults with GD3 [8]; vMRI Group A, Week 52): 97.8 ± 100.8
- ventricle volume change (mean ± SD) (adults with GD3 [8]; vMRI Group A, Week 52): −438 ± 696.9
- ceramide concentrations in CSF (ceramide): within reference ranges
- median glucosylsphingosine reduction in CSF (glucosylsphingosine; [11]): 70%
- median glucosylsphingosine reduction in plasma (glucosylsphingosine; [11]): 56%
- Glucosylsphingosine concentration, CSF, Change (glucosylsphingosine; [12]): −72 pg/ml and −23.2 pg/ml and −30.2 pg/ml and +75.8 pg/ml and −15.75 pg/ml and −53.5 pg/ml and −9.8 pg/ml and −14.3 pg/ml and −17.3 pg/ml and −32.7 pg/ml and −35.7 pg/ml
- Glucosylsphingosine concentration, CSF, Percentage change (glucosylsphingosine; [12]): −72% and −48% and −44.7% and +313.2% and −69.7% and −95.5% and −46% and −71.1% and −87.4% and −75.7% and −70.3%
- Glucosylsphingosine concentration, Plasma, Change (glucosylsphingosine; [12]): −3.2 ng/ml and −18.9 ng/ml and −33 ng/ml and +69 ng/ml and −3.79 ng/ml and −22.5 ng/ml and −6.28 ng/ml and −8.67 ng/ml and −8.07 ng/ml and −4.5 ng/ml and −31.3 ng/ml
- Glucosylsphingosine concentration, Plasma, Percentage change (glucosylsphingosine; [12]): −56.1% and −50.7% and −41.4% and +43.4% and −60.3% and −57.8% and −71.5% and −59.8% and −47.8% and −23.3% and −64%
- functional connectivity relative to baseline (adults with GD3 [9]; Weeks 26 and 52, patients with venglustat exposure (fMRI Group A)): stronger connectivity
- maximal increased correlation coefficient (adults with GD3 [9]; fMRI Group A (nine patients)): 0.19 ± 0.16
- accumulation in plasma after once-daily dosing versus Day 1 ([10]; 4 h post-dose plasma concentrations, 15 mg once daily): ~2 fold
- plasma venglustat concentration, mean (SD) ([10]; Day 1, ~4 h post-dose, 15 mg once daily): 48 (17.5) ng/ml
- plasma venglustat concentration, mean (SD) [10, 13]: 116 (48.1) ng/ml
- plasma venglustat concentration, Patient 9 ([10]; Week 4): 102 ng/mL
- plasma venglustat concentration, mean (SD) [10, 14]: 120 (40.1) ng/ml
- plasma venglustat concentration, Patient 9 ([10]; Week 26): 53.3 ng/mL
- plasma venglustat concentration, mean (SD) [10, 15]: 114 (65.8) ng/ml
- plasma venglustat concentration, Patient 9 ([10]; Week 52): undetectable
- AUC(0-t) ([10]; human, plasma, po, 15 mg): 851 ng·h/mL
- Cmax ([10]; human, plasma, po, 15 mg): 58.1 ng/mL
- Tmax ([10]; human, plasma, po, 15 mg): 2 h
- steady state reached (plasma) ([10]; mean plasma concentrations, Patient 9 excluded, 15 mg once daily): ≤ 4 Week

From article PMC9924909 (Brain, 2022)
